{
  "source": "ChEMBL document CHEMBL1150569",
  "about": "“Three new furan derivatives and a new fatty acid from a Taiwanese marine sponge Plakortis simplex” (J Nat Prod, 2001)",
  "data": [
    {"assay": "(§1) Cytotoxicity against human KB16 cells", "format": "functional, cell-based", "details": "Homo sapiens, KB16; read-out: IC50; call rule not given here", "outline": "(§2)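 In vitro cytotoxicity against human tumor cells: COLO-250 colon carcinoma cells and KB-16 nasopharyngeal carcinoma cells. Activity expressed as IC50 in µg/mL.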", "units": {"IC50": "µg/mL"}, "values": [
      {"smiles": "CCCCCCCCCCCCCCCC[C@@]1(OC)C=C[C@@H](CC(=O)OC)OO1", "note": "[CHONDRILLIN]", "IC50": 0.74},
      {"smiles": "CCCCCCCCCCCCCCCCc1ccc(CC(=O)O)o1", "note": "[PLAKORSIN B]", "IC50": 3.43}
    ]},
    {"assay": "as §1", "format": "functional, cell-based", "details": "kb16", "outline": "as §2", "values": [
      {"smiles": "COC(=O)/C=C\\C=C/C(=O)O", "IC50": "Not Active"},
      {"smiles": "CCCCCCCCCCCCCCCC[C@@]1(OC)C=C[C@H](CC(=O)OC)OO1", "IC50": "Not Active"},
      {"smiles": "COC(=O)CCC(=O)CC(=O)OC", "IC50": "Not Active"},
      {"smiles": "COC(=O)C[C@@H]1C=CC(=O)O1", "IC50": "Not Active"},
      {"smiles": "CCCCCCCCCCCCCCCCc1ccc(CC(=O)OC)o1", "note": "[PLAKORSIN A]", "IC50": "Not Active"},
      {"smiles": "CCCCC(CCC=O)CCCCCCCc1ccc(CC(=O)OC)o1", "note": "(stereo not drawn) [PLAKORSIN C]", "IC50": "Not Active"},
      {"smiles": "CCCCCCCCCCCCCCCCC(=O)/C=C/C1OC1C(=O)O", "note": "(stereo not drawn) [PLAKORTIC ACID]", "IC50": "Not Active"}
    ]},
    {"assay": "(§3) Cytotoxicity against human COLO250 cells", "format": "functional, cell-based", "details": "not given", "outline": "as §2", "values": [
      {"smiles": "COC(=O)/C=C\\C=C/C(=O)O", "IC50": "Not Active"},
      {"smiles": "CCCCCCCCCCCCCCCC[C@@]1(OC)C=C[C@H](CC(=O)OC)OO1", "IC50": "Not Active"},
      {"smiles": "COC(=O)CCC(=O)CC(=O)OC", "IC50": "Not Active"},
      {"smiles": "COC(=O)C[C@@H]1C=CC(=O)O1", "IC50": "Not Active"},
      {"smiles": "CCCCCCCCCCCCCCCC[C@@]1(OC)C=C[C@@H](CC(=O)OC)OO1", "note": "[CHONDRILLIN]", "IC50": "Not Active"},
      {"smiles": "CCCCCCCCCCCCCCCCc1ccc(CC(=O)OC)o1", "note": "[PLAKORSIN A]", "IC50": "Not Active"},
      {"smiles": "CCCCC(CCC=O)CCCCCCCc1ccc(CC(=O)OC)o1", "note": "(stereo not drawn) [PLAKORSIN C]", "IC50": "Not Active"},
      {"smiles": "CCCCCCCCCCCCCCCCC(=O)/C=C/C1OC1C(=O)O", "note": "(stereo not drawn) [PLAKORTIC ACID]", "IC50": "Not Active"}
    ]},
    {"assay": "as §3", "format": "functional, cell-based", "details": "Homo sapiens; read-out: IC50", "outline": "as §2", "units": {"IC50": "µg/mL"}, "values": [
      {"smiles": "CCCCCCCCCCCCCCCCc1ccc(CC(=O)O)o1", "note": "[PLAKORSIN B]", "IC50": 0.28}
    ]}
  ]
}
